Source: PubChem (Broad Institute)
Most compounds without a hit are left out; they make up all but 2.8% or so of the library.
DENV2 CPE rescue – protects cells from dengue virus 2 cytopathic effect; DENV2-infected cells, cytopathic effect rescue, plate reader; CPE inhibition, % at 9.99 µM; 350,000 tested, 1.7% active; in the data active = CPE inhibition above about 20%, passing the limit was not always enough; inconclusive = no clear call, values can overlap the other calls; tested in BHK-21 cells;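 also: 0% = median of neutral control wells and 100% = median of positive control wells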
SIRT5 block – inhibitors of human sirtuin-5 desuccinylase. Purified SirT5, succinyl-peptide AMC, trypsin-coupled fluorescence. inhibition, % at 15 µM. 330,000 tested, 1.1% active. AID 652115. Q9NXA8; in the data active = inhibition above about 15%; inconclusive = no clear call, values can overlap the other calls
E-sel inducer – induces E-selectin expression in human endothelial cells; 260,000 tested, 0.37% active; activation, % at 7.58 µM; HUVEC E-selectin immunofluorescence imaging; normalized: neutral wells 0, TNF-alpha wells 100;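 active = mean E-selectin-positive cell signal at least 10% of the positive control, reached in at least 60% of replicates, without over 20% cell loss; inconclusive = no rule given, readout overlaps actives, possibly toxicity-flagged; inactive = the rest, including those meeting only one limit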
Target sequence (P16581 whole entry, looked up): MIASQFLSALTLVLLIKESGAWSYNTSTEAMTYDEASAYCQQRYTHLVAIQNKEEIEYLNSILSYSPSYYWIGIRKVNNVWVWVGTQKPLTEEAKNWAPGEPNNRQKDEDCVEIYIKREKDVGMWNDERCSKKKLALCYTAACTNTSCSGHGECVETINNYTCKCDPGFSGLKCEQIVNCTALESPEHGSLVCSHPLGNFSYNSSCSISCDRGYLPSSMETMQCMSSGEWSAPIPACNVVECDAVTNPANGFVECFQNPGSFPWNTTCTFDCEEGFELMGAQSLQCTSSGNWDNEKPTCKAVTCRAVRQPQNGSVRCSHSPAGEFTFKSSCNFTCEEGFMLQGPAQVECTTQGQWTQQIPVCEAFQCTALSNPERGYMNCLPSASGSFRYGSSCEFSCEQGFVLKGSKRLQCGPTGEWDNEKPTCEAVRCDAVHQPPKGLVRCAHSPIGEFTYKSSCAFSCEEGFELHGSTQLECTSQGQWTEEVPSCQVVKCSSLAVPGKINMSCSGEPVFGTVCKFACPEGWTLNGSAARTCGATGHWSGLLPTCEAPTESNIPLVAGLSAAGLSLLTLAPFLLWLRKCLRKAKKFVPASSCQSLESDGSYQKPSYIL
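Material: HUVEC primary endothelial cells; Amount: 3,000 cells per well; Dosing: single concentration; Medium: EGM-2 growth medium on 0.1% gelatin-coated wells; Read-out basis: percent E-selectin-positive cells; Signal: immunofluorescence imaging; Control set: TNF-alpha, DMSO.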
Active calls of the source: *.

How did CCCC(=O)NC1CCCc2c1cnn2-c1ccc(C)c(C)c1 (stereo unspecified) do in these assays?
DENV2 CPE rescue: -6.4; SIRT5 block: -0.5

What do the screens show for `CS(=O)(=O)Nc1cccc(NC(=O)c2cccc3c(-c4ccc(F)c(F)c4)coc23)c1`?
DENV2 CPE rescue: 18.9; SIRT5 block: 15.1*; E-sel inducer: inconclusive

Results for O=C(C1CCCCC1)N1CCC2CC1c1cc(N3CCCCC3)ccc12 (stereo unspecified) ?
DENV2 CPE rescue: 7.3; SIRT5 block: -2.1

Results for Cc1cccc(C)c1NC(=O)CN(C)C(=O)c1ccccc1SCC(=O)N1CCCC1 ?
DENV2 CPE rescue: 9.1; SIRT5 block: 16.5*

How did COCC(=O)N1CC(=O)N2[C@H](CO)[C@@H](c3ccc(C#Cc4cccc(OC)c4)cc3)[C@@H]2C1 do in these assays?
DENV2 CPE rescue: -1.3; SIRT5 block: -1.3; E-sel inducer: -0.3

Results for CC1(OC(=O)CCc2ccccc2)C(=O)C=C2C=C(c3ccc(C#N)cc3)N(c3ccccc3)C=C2C1=O (stereo unspecified) ?
DENV2 CPE rescue: 41.2*; E-sel inducer: 1.9

How did O=C(NCc1ccccc1)c1cc(C2CCCCN2C(=O)CCCc2ccccc2)on1 (stereo unspecified) do in these assays?
DENV2 CPE rescue: -3.9; E-sel inducer: 0.0

What do the screens show for `CO[C@@H]1CN(C)C(=O)c2cc(NC(=O)C3CC3)ccc2OC[C@H](C)N(Cc2nccs2)C[C@H]1C`?
DENV2 CPE rescue: -1.5; SIRT5 block: 6.3; E-sel inducer: -0.2

Results for CCC(=O)N1C[C@H](C)[C@@H](OC)CN(C)C(=O)c2ccc(NC(=O)Nc3ccccc3)cc2OC[C@H]1C ?
DENV2 CPE rescue: -0.1; SIRT5 block: 4.5; E-sel inducer: -0.2

What do the screens show for `C[C@@H]1CN([C@@H](C)CO)C(=O)c2cc(NS(C)(=O)=O)ccc2O[C@@H](C)CCCCO[C@@H]1CN(C)C(=O)NC1CCCCC1`?
DENV2 CPE rescue: 0.4

Results for Cc1noc(C)c1S(=O)(=O)Nc1ccc2c(c1)C(=O)N([C@H](C)CO)C[C@@H](C)[C@@H](CN(C)Cc1ccc3c(c1)OCO3)OCCCC[C@H](C)O2 ?
DENV2 CPE rescue: -7.0; SIRT5 block: 5.8; E-sel inducer: -0.1

What do the screens show for `CC1CN(S(=O)(=O)c2ccc(F)cc2)CN1C(=O)N1CCOCC1` (stereo unspecified)?
DENV2 CPE rescue: 6.3; SIRT5 block: -6.1

How did CCCc1cn(CC[C@@H]2CC[C@H](NC(=O)C3CCC3)[C@@H](CO)O2)nn1 do in these assays?
DENV2 CPE rescue: 5.4; SIRT5 block: -0.3; E-sel inducer: 0.5

How did CC1(C(=O)NCc2cccc(C(F)(F)F)c2)CCN1Cc1ccc(-c2ccccc2)o1 (stereo unspecified) do in these assays?
DENV2 CPE rescue: 1.1; SIRT5 block: 0.0; E-sel inducer: -1.6

How did COC(=O)[C@H]1[C@H](CO)[C@H]2Cn3c(ccc(-c4ccncc4)c3=O)[C@H]2N1CC1CCCCC1 do in these assays?
DENV2 CPE rescue: -3.6; SIRT5 block: -2.0; E-sel inducer: -0.3

How did C[C@@H]1CN([C@@H](C)CO)S(=O)(=O)c2ccc(C#CC(C)(C)O)cc2O[C@@H]1CN(C)Cc1ccc(-c2ccccc2)cc1 do in these assays?
DENV2 CPE rescue: -4.5; SIRT5 block: 19.0*; E-sel inducer: 0.1

How did CCCn1nc(Oc2nc(N(C)C)nc(N(C)C)n2)ccc1=O do in these assays?
SIRT5 block: 19.3*

What do the screens show for `NNC(=O)CSc1nnnn1-c1ccccc1`?
DENV2 CPE rescue: -2.5; SIRT5 block: -6.6; E-sel inducer: 3.6

How did O=C(NCC[C@H]1CC[C@@H](NS(=O)(=O)c2cccc(F)c2)[C@H](CO)O1)c1cnccn1 do in these assays?
DENV2 CPE rescue: -6.5; SIRT5 block: -3.4; E-sel inducer: 0.1

How did O=C(Nc1ccncc1)C1CC(=O)N(c2ccc(F)cc2)C1 (stereo unspecified) do in these assays?
DENV2 CPE rescue: -1.2; SIRT5 block: -3.6

What do the screens show for `Cc1ccc(S(=O)(=O)N(C)C[C@H]2Oc3ccc(NC(=O)c4ccncc4)cc3CC(=O)N([C@H](C)CO)C[C@@H]2C)cc1`?
DENV2 CPE rescue: -4.6; SIRT5 block: -1.8; E-sel inducer: 0.7

Results for CCCCOc1ccc(N(CC(=O)NCC2CCCO2)C(=O)CCC(=O)Nc2nccs2)cc1 (stereo unspecified) ?
DENV2 CPE rescue: 2.7; SIRT5 block: 1.9

What do the screens show for `COc1ccc(C2=NN(C(=O)CCC(=O)O)C(c3ccc(OC)cc3)C2)cc1` (stereo unspecified)?
DENV2 CPE rescue: 2.4; SIRT5 block: 21.4*

Results for CCC(=O)N1CC2(C1)[C@@H](c1ccc(-c3ccc(F)cc3)cc1)[C@H](CO)N2C(=O)CC ?
DENV2 CPE rescue: 26.7*; SIRT5 block: 0.3; E-sel inducer: -0.1

What do the screens show for `CN(C)C(=O)c1ccc(-c2ccc3c(c2)[C@H]2[C@H](CCN2C(=O)C2CC2)[C@H](CO)N3C)cc1`?
DENV2 CPE rescue: -4.6; SIRT5 block: -2.1; E-sel inducer: 0.1

Results for OCCc1ccc(NCCc2cccs2)cc1 ?
DENV2 CPE rescue: 20.9*; SIRT5 block: 6.3; E-sel inducer: -0.2

Results for CCCC#Cc1ccc([C@H]2[C@H]3CN(CC4CC4)CCCCN3[C@H]2CO)cc1 ?
DENV2 CPE rescue: -9.2; SIRT5 block: -5.8; E-sel inducer: -0.3

What do the screens show for `O=C(c1ccccc1)N1CC[C@@H]2[C@H](CO)Nc3ccc(-c4ccccc4F)cc3[C@@H]21`?
DENV2 CPE rescue: 17.4; SIRT5 block: 8.4; E-sel inducer: 0.5

How did NC(=O)/C(=C\c1ccco1)NC(=O)c1ccco1 do in these assays?
DENV2 CPE rescue: inconclusive; E-sel inducer: 0.0

How did O=C(c1ccc2c(c1)OCO2)N1CC2(C1)[C@@H](c1ccccc1)[C@@H](CO)N2C(=O)C1CCCC1 do in these assays?
DENV2 CPE rescue: -0.9; SIRT5 block: 4.3; E-sel inducer: 0.0

How did Cc1ccccc1S(=O)(=O)N1CC[C@@H]2[C@@H](CO)Nc3ccc(-c4ccccc4F)cc3[C@@H]21 do in these assays?
DENV2 CPE rescue: 42.0*; SIRT5 block: 0.9; E-sel inducer: -0.8

Results for O=C(C[C@@H]1CC[C@@H]2[C@H](COC[C@@H](O)CN2C(=O)Nc2ccc(F)cc2)O1)NC1Cc2ccccc2C1 ?
DENV2 CPE rescue: -15.3; SIRT5 block: 3.0; E-sel inducer: 0.1

What do the screens show for `C[C@@H]1CN([C@@H](C)CO)S(=O)(=O)c2ccc(/C=C/c3ccccc3)cc2O[C@@H]1CN(C)C(=O)NC1CCCCC1`?
DENV2 CPE rescue: -10.5; SIRT5 block: 27.8*

What do the screens show for `C[C@@H]1CN([C@H](C)CO)C(=O)c2cccc(NS(=O)(=O)c3ccccc3)c2O[C@H]1CN(C)S(=O)(=O)c1ccc(Cl)cc1`?
DENV2 CPE rescue: 3.7; SIRT5 block: 2.0; E-sel inducer: -0.2

What do the screens show for `CO[C@@H]1CN(C)C(=O)c2ccc(NS(=O)(=O)c3ccccc3)cc2OC[C@H](C)N(Cc2cccnc2)C[C@@H]1C`?
DENV2 CPE rescue: -8.1; SIRT5 block: 8.3; E-sel inducer: -0.1

Results for C[C@@H]1CCCCO[C@H](CN(C)C(=O)Cc2ccccc2)[C@@H](C)CN([C@H](C)CO)C(=O)c2cc(NS(=O)(=O)c3cn(C)cn3)ccc2O1 ?
DENV2 CPE rescue: 11.4; SIRT5 block: 24.5*; E-sel inducer: 0.1

Results for COc1cccc(CNC(=O)C[C@H]2C=C[C@@H](NC(=O)C3CCC3)[C@@H](CO)O2)c1 ?
E-sel inducer: -0.2

How did COc1ccc(N2CCN(C(=O)c3cccc(NC4=NC5CS(=O)(=O)CC5S4)c3)CC2)cc1 (stereo unspecified) do in these assays?
DENV2 CPE rescue: -1.6; SIRT5 block: -2.4; E-sel inducer: 52.9*

What do the screens show for `O=C(N[C@H](Cc1ccccc1)C(=O)NC1CCCCC1)[C@H]1O[C@@H](n2ccc(=O)[nH]c2=O)[C@H](O)[C@@H]1O`?
DENV2 CPE rescue: 28.5*; SIRT5 block: -1.2; E-sel inducer: 0.0
